Assay results reported in ChEMBL document CHEMBL4382250, “Structure-based exploration and pharmacological evaluation of N-substituted piperidin-4-yl-methanamine CXCR4 chemokine receptor antagonists” (Eur J Med Chem, 2019).
Calls of active or inactive are those of the source. The calls are words filed in the database; no cut-off is given here.

Biological target: T1, C-X-C chemokine receptor type 4 (Homo sapiens, UniProt P61073)
Test: Displacement of [125I]-CXCL12 from human CXCR4 receptor expressed in HEK293T cell membranes after 2 hrs by scintillation counting analysis
How it was run: (§1)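 Membranes (5 µg/well) from HEK293T transiently transfected with hCXCR4, incubated 2 h at 25 °C with 50 pM ¹²⁵I-CXCL12 in HEPES pH 7.4 buffer with CaCl₂, MgCl₂, NaCl, 1% BSA. Filtration through PEI-soaked GF/C, then scintillation counting. Non-specific binding defined by 10⁻⁵ M IT1t; three-parameter fit for pIC₅₀. Single-point displacement at 100 μM vs IT1t (100%). N = 3, triplicate.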

T1 sequence (P61073 whole entry): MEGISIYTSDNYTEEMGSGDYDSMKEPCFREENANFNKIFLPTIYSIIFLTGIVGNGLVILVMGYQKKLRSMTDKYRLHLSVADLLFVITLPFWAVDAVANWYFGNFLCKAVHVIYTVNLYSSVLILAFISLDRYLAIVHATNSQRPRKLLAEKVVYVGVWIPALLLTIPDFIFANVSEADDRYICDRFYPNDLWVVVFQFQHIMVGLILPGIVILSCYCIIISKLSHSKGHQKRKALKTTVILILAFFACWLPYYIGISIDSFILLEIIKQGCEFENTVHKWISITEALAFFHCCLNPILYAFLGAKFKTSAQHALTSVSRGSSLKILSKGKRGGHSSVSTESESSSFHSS

| SMILES | IC50 [µM] |
| --- | --- |
| NCCC1CCN(Cc2ccccc2Cl)CC1 | > 10 |
| Clc1ccccc1CN1CCC(CNCC2CCCCC2)CC1 | 3.16 |
| Cc1ccccc1CN1CCC(CN)CC1 | > 10 |
| CN(C)CCCNCc1ccc(Cl)c(Cl)c1 | > 10 |
| c1ccc(CNCC2CCN(Cc3ccccc3)CC2)cc1 | 10 |
| Clc1ccccc1CN1CCC(CNCc2c[nH]cn2)CC1 | 1 |
| COc1ccccc1CN1CCC(CNCc2ccccc2)CC1 | 2.51 |
| COc1ccccc1CN1CCC(CN)CC1 | > 10 |
| CCc1cccc(CNCC2CCN(Cc3ccccc3OC)CC2)c1 | 0.794 |
| Cc1cccc(CNCC2CCN(Cc3ccc(Cl)cc3)CC2)c1 | 10 |
| Cc1cccc(CNCC2CCN(Cc3cccc(Cl)c3)CC2)c1 | 2.51 |
| COc1ccccc1CN1CCC(CNCc2cccc(C)c2)CC1 | 0.794 |
| Clc1ccccc1CN1CCC(CNCc2ccc3ccccc3c2)CC1 | 0.501 |
| Clc1ccccc1CN1CCC(CNCc2cccc(-c3ccccc3)c2)CC1 | 0.501 |
| NCC1CCN(CC2CCCCC2)CC1 | > 10 |
| NCC1CCN(Cc2ccccc2Cl)CC1 | 10 |
| Oc1ccc(CN2CCC(CNCc3ccccc3)CC2)cc1 | > 10 |
| NCC1CCN(Cc2ccc(Cl)c(Cl)c2)CC1 | > 10 |

Results, then the molecule that gave them:

| IC50 [µM] | SMILES |
| --- | --- |
| 1 | Cc1ccc(CNCC2CCN(Cc3ccccc3Cl)CC2)cc1 |
| 0.158 | Cc1cccc(CNCC2CCN(Cc3ccccc3Cl)CC2)c1 |
| 0.316 | Clc1cccc(CNCC2CCN(Cc3ccccc3Cl)CC2)c1 |
| 0.316 | Oc1ccc(CNCC2CCN(Cc3ccccc3Cl)CC2)cc1 |
| 2 | Clc1ccccc1CN1CCC(CNCc2cccnc2)CC1 |
| 0.631 | Clc1ccc(CNCC2CCN(Cc3ccccc3Cl)CC2)cc1 |
| 0.316 | Clc1ccccc1CN1CCC(CNCc2ccccc2)CC1 |
| 0.251 | Cc1ccccc1CNCC1CCN(Cc2ccccc2Cl)CC1 |
| 0.2 | Clc1ccccc1CNCC1CCN(Cc2ccccc2Cl)CC1 |
| 0.794 | Cc1cccc(CNCC2CCN(Cc3cccc(Cl)c3Cl)CC2)c1 |
| 0.251 | Clc1ccccc1CN1CCC(CNCc2ccc3c(c2)OCO3)CC1 |
| 2.51 | Clc1ccccc1CN1CCC(CNCc2cccc(Cl)c2Cl)CC1 |
| 1.26 | COc1ccc(CNCC2CCN(Cc3ccccc3Cl)CC2)cc1 |
| 0.251 | Cc1cccc(CNCC2CCN(Cc3c(Cl)cccc3Cl)CC2)c1 |

Biological target: T1, C-X-C chemokine receptor type 4
Test: Displacement of [125I]-CXCL12 from human CXCR4 receptor expressed in HEK293T cell membranes at 100 uM after 2 hrs by scintillation counting analysis relative to IT1t
How it was run: as §1

| SMILES | inhibition [%] |
| --- | --- |
| NCCC1CCN(Cc2ccccc2Cl)CC1 | 56 |
| Clc1ccccc1CN1CCC(CNCC2CCCCC2)CC1 | 77 |
| Cc1ccccc1CN1CCC(CN)CC1 | 81 |
| c1ccc(CNCC2CCN(Cc3ccccc3)CC2)cc1 | 72 |
| Clc1ccccc1CN1CCC(CNCc2c[nH]cn2)CC1 | 96 |
| COc1ccccc1CN1CCC(CNCc2ccccc2)CC1 | 85 |
| COc1ccccc1CN1CCC(CN)CC1 | 67 |
| CCc1cccc(CNCC2CCN(Cc3ccccc3OC)CC2)c1 | 81 |
| Cc1cccc(CNCC2CCN(Cc3ccc(Cl)cc3)CC2)c1 | 86 |
| Cc1cccc(CNCC2CCN(Cc3cccc(Cl)c3)CC2)c1 | 86 |
| COc1ccccc1CN1CCC(CNCc2cccc(C)c2)CC1 | 84 |
| Clc1ccccc1CN1CCC(CNCc2ccc3ccccc3c2)CC1 | 78 |
| Clc1ccccc1CN1CCC(CNCc2cccc(-c3ccccc3)c2)CC1 | 98 |
| NCC1CCN(CC2CCCCC2)CC1 | 59 |
| Oc1ccc(CN2CCC(CNCc3ccccc3)CC2)cc1 | 65 |
| NCC1CCN(Cc2ccc(Cl)c(Cl)c2)CC1 | 67 |

Now from value to molecule:

| inhibition [%] | SMILES |
| --- | --- |
| 62 | Cc1ccc(CNCC2CCN(Cc3ccccc3Cl)CC2)cc1 |
| 63 | Cc1cccc(CNCC2CCN(Cc3ccccc3Cl)CC2)c1 |
| 65 | Clc1cccc(CNCC2CCN(Cc3ccccc3Cl)CC2)c1 |
| 98 | Oc1ccc(CNCC2CCN(Cc3ccccc3Cl)CC2)cc1 |
| 89 | Clc1ccccc1CN1CCC(CNCc2cccnc2)CC1 |
| 80 | Clc1ccc(CNCC2CCN(Cc3ccccc3Cl)CC2)cc1 |
| 87 | Clc1ccccc1CN1CCC(CNCc2ccccc2)CC1 |
| 72 | Cc1ccccc1CNCC1CCN(Cc2ccccc2Cl)CC1 |
| 80 | Clc1ccccc1CNCC1CCN(Cc2ccccc2Cl)CC1 |
| 74 | Cc1cccc(CNCC2CCN(Cc3cccc(Cl)c3Cl)CC2)c1 |
| 72 | Clc1ccccc1CN1CCC(CNCc2ccc3c(c2)OCO3)CC1 |
| 13 | Clc1ccccc1CN1CCC(CNCc2cccc(Cl)c2Cl)CC1 |
| 88 | COc1ccc(CNCC2CCN(Cc3ccccc3Cl)CC2)cc1 |
| 60 | Cc1cccc(CNCC2CCN(Cc3c(Cl)cccc3Cl)CC2)c1 |

Biological target: T1, C-X-C chemokine receptor type 4
Test: Displacement of [125I]-CXCL12 from human CXCR4 receptor expressed in HEK293T cell membranes at 63 uM after 2 hrs by scintillation counting analysis relative to IT1t
How it was run: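 hCXCR4 membranes from transiently transfected HEK293T, competing against ¹²⁵I-CXCL12 at 40 pM, 2 h at 25 °C, filtration and scintillation counting. Percentage displacement by ligand at 63 μM relative to IT1t at 63 μM (100%). N = 3, triplicate.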

| inhibition [%] | SMILES |
| --- | --- |
| 70 | CN(C)CCCNCc1ccc(Cl)c(Cl)c1 |
| > 50 | CCCNCC1CCN(Cc2ccccc2C)CC1 |
| > 50 | CCC[C@H](C)c1cc(CN(C)C)c(O)cc1CN(C)C |
| 69 | NCC1CCN(Cc2ccccc2Cl)CC1 |

Biological target: T1, C-X-C chemokine receptor type 4
Test: (§2) Antagonist activity at human DEF3-RLuc fused CXCR4 receptor expressed in HEK293T cells co-expressing DEF3-Beta-arrestin-2-mVenus assessed as inhibition of CXCL12-induced beta-arrestin2 recruitment preincubated for 60 mins followed by CXCL12 addition measured after 20 mins by BRET assay
Format: cell-based

| SMILES | IC50 [µM] |
| --- | --- |
| Clc1ccccc1CN1CCC(CNCc2cccc(-c3ccccc3)c2)CC1 | 2.51 |
| Oc1ccc(CN2CCC(CNCc3ccccc3)CC2)cc1 | > 31.6 |

Next, values leading:

| IC50 [µM] | SMILES |
| --- | --- |
| 3.16 | Cc1cccc(CNCC2CCN(Cc3ccccc3Cl)CC2)c1 |
| 3.98 | Clc1ccccc1CN1CCC(CNCc2ccccc2)CC1 |

Biological target: T1, C-X-C chemokine receptor type 4
Test: as §2, with “recruitment at 100 uM” for “recruitment”, “assay relative to IT1t” for “assay”
Format: cell-based
How it was run: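 HEK293T cells transiently co-transfected (PEI) with hCXCR4-RLuc and β-arrestin-2-mVenus, assayed two days later in HBSS. Compound given 60 min before 10 nM CXCL12 with 5 µM coelenterazine-h; RLuc (480 nm) and 540 nm read after 20 min. BRET ratio expressed as fold over vehicle. Single-concentration inhibition at 100 μM, IT1t as 100%. N = 3, triplicate.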

| inhibition [%] | SMILES |
| --- | --- |
| 97 | Cc1cccc(CNCC2CCN(Cc3ccccc3Cl)CC2)c1 |
| 103 | Clc1ccccc1CN1CCC(CNCc2ccccc2)CC1 |
| 102 | Clc1ccccc1CN1CCC(CNCc2cccc(-c3ccccc3)c2)CC1 |

Biological target: T1, C-X-C chemokine receptor type 4
Test: Antagonist activity at human DEF3-fused CXCR4 receptor expressed in HEK293T cells co-expressing DAN1-HA-Galphaq/i5 assessed as inhibition of CXCL12-induced IP3 accumulation after 90 mins in presence of [3H]-myo-inositol by scintillation counting analysis
Format: functional, cell-based
How it was run: (§3)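 HEK293T co-transfected (PEI) with CXCR4 and HA-Gαq/i5, moved next day to poly-L-lysine wells and labelled overnight with 1 µCi/mL [³H]-myo-inositol in inositol-free DMEM. Antagonist dilutions with 10 nM CXCL12, 10 mM LiCl, 0.05% BSA in HEPES saline pH 7.4, 1.5 h at 37 °C. InsP isolated on […] columns, then scintillation counted. Single-point at 100 μM vs IT1t; N ≥ 3, triplicate.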

| SMILES | IC50 [µM] | inhibition |
| --- | --- | --- |
| Clc1ccccc1CN1CCC(CNCc2cccc(-c3ccccc3)c2)CC1 | 1.26 | Dose-dependent effect |
| Oc1ccc(CN2CCC(CNCc3ccccc3)CC2)cc1 | > 31.6 |  |

Next, values leading:

| IC50 [µM] | inhibition | SMILES |
| --- | --- | --- |
| 1 | Dose-dependent effect | Cc1cccc(CNCC2CCN(Cc3ccccc3Cl)CC2)c1 |
| 2 | Dose-dependent effect | Clc1ccccc1CN1CCC(CNCc2ccccc2)CC1 |

Biological target: T1, C-X-C chemokine receptor type 4
Test: Antagonist activity at human DEF3-fused CXCR4 receptor expressed in HEK293T cells co-expressing DAN1-HA-Galphaq/i5 assessed as inhibition of CXCL12-induced IP3 accumulation at 100 uM after 90 mins in presence of [3H]-myo-inositol by scintillation counting analysis relative to IT1t
Format: functional, cell-based
How it was run: as §3

| inhibition [%] | SMILES |
| --- | --- |
| 87 | Cc1cccc(CNCC2CCN(Cc3ccccc3Cl)CC2)c1 |
| 93 | Clc1ccccc1CN1CCC(CNCc2ccccc2)CC1 |
| 94 | Clc1ccccc1CN1CCC(CNCc2cccc(-c3ccccc3)c2)CC1 |

Biological target: T1, C-X-C chemokine receptor type 4
Test: Non-competitive antagonist activity at human CXCR4 receptor expressed in HEK293T cells co-expressing galphai1 assessed as inhibition of CXCL12-induced receptor activation up to 100 uM preincubated for 30 mins followed by CXCL12 addition and measured after 20 mins by FRET assay
Format: cell-based
How it was run: (§4)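 HEK293T transfected (Effectene) with CXCR4 and a Gαi1 FRET sensor, seeded on poly-D-lysine, read 24 h later at 37 °C in HEPES buffer pH 7.3. Antagonist at 0.1, 1, 10 or 100 µM (final, from DMSO) for 30 min, 5 min pre-read, then increasing CXCL12, FRET read 20 min (ex 420, em 485/540 nm). CXCL12 curves built per antagonist level; 3–5 repeats.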

| inhibition | SMILES |
| --- | --- |
| Active | Cc1cccc(CNCC2CCN(Cc3ccccc3Cl)CC2)c1 |
| Active | Clc1ccccc1CN1CCC(CNCc2cccc(-c3ccccc3)c2)CC1 |

Biological target: T1, C-X-C chemokine receptor type 4
Test: Displacement of CXCL12-red from human NLuc-tagged CXCR4 receptor expressed in HEK293T cell membranes after 2 hrs by NanoBRET assay
How it was run: (§5)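 Membranes (10 µg/well) from HEK293G cells stably expressing sig-NLuc–CXCR4 (G418-selected), in HBSS pH 7.4. CXCL12-red (50 nM) and competitor added together, 2 h at 37 °C; 10 µM furimazine, emissions at 460 and >610 nm read 5 min later, BRET ratio >610/460. Normalized to buffer (0%) and IT1t (100%); N = 3, triplicate.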

| IC50 [µM] | SMILES |
| --- | --- |
| 1 | Cc1cccc(CNCC2CCN(Cc3ccccc3Cl)CC2)c1 |
| 0.794 | Clc1ccccc1CN1CCC(CNCc2ccccc2)CC1 |
| 0.631 | Clc1ccccc1CN1CCC(CNCc2cccc(-c3ccccc3)c2)CC1 |

Biological target: T1, C-X-C chemokine receptor type 4
Test: Displacement of CXCL12-red from human NLuc-tagged CXCR4 receptor expressed in HEK293T cell membranes at 100 uM after 2 hrs by NanoBRET assay relative to IT1t
How it was run: as §5

| inhibition [%] | SMILES |
| --- | --- |
| 73 | Cc1cccc(CNCC2CCN(Cc3ccccc3Cl)CC2)c1 |
| 84 | Clc1ccccc1CN1CCC(CNCc2ccccc2)CC1 |
| 98 | Clc1ccccc1CN1CCC(CNCc2cccc(-c3ccccc3)c2)CC1 |

Biological target: T1, C-X-C chemokine receptor type 4
Test: Competitive antagonist activity at human CXCR4 receptor expressed in HEK293T cells co-expressing galphai1 assessed as inhibition of CXCL12-induced receptor activation up to 100 uM preincubated for 30 mins followed by CXCL12 addition and measured after 20 mins by FRET assay
Format: cell-based
How it was run: as §4

| inhibition | SMILES |
| --- | --- |
| Active | Clc1ccccc1CN1CCC(CNCc2ccccc2)CC1 |
| Active | c1cc(CN2CCCNCCNCCCNCC2)ccc1CN1CCCNCCNCCCNCC1 |
